Laboratory results published in the array DNA melting data of Ke et al. (doi:10.1101/2024.01.08.574731).

What was measured:
[1] = melting temperature; fluorescence melt of hairpins on a sequencing array, two-state fit, raised by 9.35 °C to match UV melts; conditions: sodium 0.088 M
Outline: (§1)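 Two-state fits, bootstrapped, provided melting temperature and folding enthalpy from Cy3 fluorescence normalised to pre-quench Cy3 and to control constructs. Library hairpins with annealed Cy3 and quencher oligos were imaged on a sequenced MiSeq flow cell in 50 mM Na-HEPES pH 8.0, 25 mM NaCl, at 2.5 °C intervals up to 60 °C. Four replicates were combined with inverse-variance weighting. A 9.35 °C upward shift was applied to fitted temperatures to match UV melts.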

[2] = folding enthalpy; higher = less favourable; fluorescence melt of hairpins on a sequencing array, two-state fit; conditions: sodium 0.088 M
Outline: as §1

Q: Which Tm [1] does the source give for GGAAACGAAAGTTTCTCC ((((((....)))..))) here?
A: Its Tm is 45.9 °C.

Q: And the folding enthalpy [2]?
A: The folding enthalpy was -13.8 kcal/mol.

Q: What does the source list for GGAAACGGAAACGCTTCC ((((.((....)).))))?
A: Tm [1]: 43.4 °C; folding enthalpy [2]: -34.1 kcal/mol

Q: What does the source list for GGAAACGGAAACGTTCCC ((.((((....)))).))?
A: Tm [1]: 45.1 °C; folding enthalpy [2]: -23.1 kcal/mol

Q: With GGAAAGCGAAAGCTCTCC (((.(((....))).))) as the sequence, how does the Tm [1] read?
A: The Tm was 44 °C.

Q: What about the folding enthalpy [2] of the same sequence?
A: Its folding enthalpy is -22.8 kcal/mol.

Q: Which Tm [1] does the source give for GGAAAGTCGAAAGACTCC (((..(((....)))))) here?
A: Its Tm is 33.7 °C.

Q: What about the folding enthalpy [2] of the same sequence?
A: The folding enthalpy was -15.6 kcal/mol.

Q: With GGAAATCCGAAAGGATCC (((..(((....)))))) as the sequence, how does the Tm [1] read?
A: The Tm was 35.4 °C.

Q: And the folding enthalpy [2]?
A: The folding enthalpy was -13.1 kcal/mol.

Q: Which Tm [1] does the source give for GGAAATCGAAAGATGTCC (((.(((....))).))) here?
A: Its Tm is 40.9 °C.

Q: What about the folding enthalpy [2] of the same sequence?
A: Its folding enthalpy is -29 kcal/mol.

Q: Which Tm [1] does the source give for GGAACACGAAAGTGCTCC (((.(((....))).))) here?
A: Its Tm is 50.2 °C.

Q: What about the folding enthalpy [2] of the same sequence?
A: Its folding enthalpy is -40.7 kcal/mol.

Q: For GGAACACGAAAGTGTCC (((.(((....)))))), which Tm [1] is on record?
A: The Tm was 52 °C.

Q: And the folding enthalpy [2]?
A: The folding enthalpy was -23.5 kcal/mol.

Q: Which Tm [1] does the source give for GGAACAGCGAAAGCTTCC (((..(((....)))))) here?
A: Its Tm is 35.5 °C.

Q: What about the folding enthalpy [2] of the same sequence?
A: The folding enthalpy was -18.4 kcal/mol.

Q: For GGAACCCGAAAGGGGTCC (((.(((....))).))), which Tm [1] is on record?
A: Its Tm is 68.2 °C.

Q: What about the folding enthalpy [2] of the same sequence?
A: Its folding enthalpy is -30.4 kcal/mol.

Q: Which results are given for GGAACCGAAAGGTAATCC ((((((....)))..)))?
A: Tm [1]: 26.8 °C; folding enthalpy [2]: -9.87 kcal/mol

Q: For GGAACCGAAAGGTACTCC ((((((....)))..))), which Tm [1] is on record?
A: The Tm was 33.3 °C.

Q: And the folding enthalpy [2]?
A: Its folding enthalpy is -12.6 kcal/mol.

Q: Which Tm [1] does the source give for GGAACCGAAAGGTGTTCC ((((((....)))..))) here?
A: The Tm was 40.5 °C.

Q: And the folding enthalpy [2]?
A: Its folding enthalpy is -17.6 kcal/mol.

Q: Which Tm [1] does the source give for GGAACGACGAAAGTCTCC (((..(((....)))))) here?
A: Its Tm is 27.6 °C.

Q: What about the folding enthalpy [2] of the same sequence?
A: Its folding enthalpy is -10.9 kcal/mol.

Q: What does the source list for GGAACGGGAAACCGCTCC (((.(((....))).)))?
A: Tm [1]: 48.7 °C; folding enthalpy [2]: -28.1 kcal/mol

Q: Which results are given for GGAACTCGAAAGAGGTCC (((.(((....))).)))?
A: Tm [1]: 60 °C; folding enthalpy [2]: -39 kcal/mol

Q: What does the source list for GGAAGACGAAAGTCTCC (((.(((....))))))?
A: Tm [1]: 52.3 °C; folding enthalpy [2]: -20.9 kcal/mol

Q: Which Tm [1] does the source give for GGAAGAGCGAAAGCTTCC (((..(((....)))))) here?
A: The Tm was 43.8 °C.

Q: What about the folding enthalpy [2] of the same sequence?
A: Its folding enthalpy is -16.1 kcal/mol.

Q: Which Tm [1] does the source give for GGAAGCGAAAGCTAATCC ((((((....)))..))) here?
A: The Tm was 26.7 °C.

Q: And the folding enthalpy [2]?
A: The folding enthalpy was -12 kcal/mol.

Q: For GGAAGCGAAAGCTCCTCC ((((((....)))..))), which Tm [1] is on record?
A: Its Tm is 51.3 °C.

Q: And the folding enthalpy [2]?
A: Its folding enthalpy is -16.8 kcal/mol.

Q: With GGAAGCGAAAGCTCTCC ((((((....))).))) as the sequence, how does the Tm [1] read?
A: Its Tm is 43.5 °C.

Q: What about the folding enthalpy [2] of the same sequence?
A: The folding enthalpy was -16.2 kcal/mol.

Q: Which Tm [1] does the source give for GGAAGCGAAAGCTGTTCC ((((((....)))..))) here?
A: Its Tm is 36.5 °C.

Q: And the folding enthalpy [2]?
A: Its folding enthalpy is -12.1 kcal/mol.

Q: With GGAAGCGAAAGCTTGTCC ((((((....)))..))) as the sequence, how does the Tm [1] read?
A: Its Tm is 35.8 °C.

Q: What about the folding enthalpy [2] of the same sequence?
A: The folding enthalpy was -10.3 kcal/mol.

Q: What does the source list for GGAAGCGCGAAAGCGTCC (((..(((....))))))?
A: Tm [1]: 37.3 °C; folding enthalpy [2]: -9.67 kcal/mol

Q: For GGAAGCGGAAACGCCTCC (((.(((....))).))), which Tm [1] is on record?
A: The Tm was 45.6 °C.

Q: And the folding enthalpy [2]?
A: The folding enthalpy was -20 kcal/mol.

Q: With GGAAGGCCGAAAGGCTCC (((..(((....)))))) as the sequence, how does the Tm [1] read?
A: The Tm was 34.6 °C.

Q: What about the folding enthalpy [2] of the same sequence?
A: The folding enthalpy was -11.9 kcal/mol.

Q: Which results are given for GGAAGGGGAAACCCCTCC (((.(((....))).)))?
A: Tm [1]: 45 °C; folding enthalpy [2]: -21.1 kcal/mol

Q: Which results are given for GGAAGGGGAAACCCTCCC ((.((((....)))).))?
A: Tm [1]: 41.1 °C; folding enthalpy [2]: -21 kcal/mol

Q: Which Tm [1] does the source give for GGAAGGGGAAACCCTTCC (((((((....))))))) here?
A: The Tm was 64.4 °C.

Q: What about the folding enthalpy [2] of the same sequence?
A: The folding enthalpy was -35.1 kcal/mol.

Q: For GGAAGGGGAAACCTTTCC ((((.((....)).)))), which Tm [1] is on record?
A: The Tm was 43.3 °C.

Q: What about the folding enthalpy [2] of the same sequence?
A: Its folding enthalpy is -23.4 kcal/mol.

Q: For GGAAGTGGAAACGCTTCC (((((.(....).))))), which Tm [1] is on record?
A: Its Tm is 50.8 °C.

Q: What about the folding enthalpy [2] of the same sequence?
A: Its folding enthalpy is -41.7 kcal/mol.

Q: What does the source list for GGAATCCGAAAGGAATCC (((.(((....))).)))?
A: Tm [1]: 48.7 °C; folding enthalpy [2]: -31.2 kcal/mol

Q: Which Tm [1] does the source give for GGAATCCGAAAGGAGTCC (((.(((....))).))) here?
A: Its Tm is 55.8 °C.

Q: And the folding enthalpy [2]?
A: Its folding enthalpy is -42.5 kcal/mol.
